The source made the active and inactive calls. The calls are words filed in the database; no cut-off is given here.
Tests used:
[1] = biological target: T1, Neuronal acetylcholine receptor; alpha4/beta2 (Homo sapiens, UniProt P17787+P43681); experiment: Displacement of [3H]cytisine from human alpha4beta2 nAChR overexpressed in human SHEP cells after 75 mins by liquid scintillation spectrometric analysis; format: cell-based
Procedure, shortened: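 SH-EP1-hα4β2 membrane homogenates (30–50 µg protein) were incubated with 1 nM [3H]cytisine for 75 min at 4 °C in Tris binding saline, pH 7.0. Filtration on PEI-soaked GF/C filters, scintillation counting. Four experiments in triplicate.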

[2] = biological target: T1, Neuronal acetylcholine receptor; alpha4/beta2; experiment: Antagonist activity at (alpha4beta2)2alpha4 nAChR (unknown origin) expressed in Xenopus oocytes assessed as inhibition of acetylcholine-induced current after 2 mins by two-electrode voltage clamp assay; format: cell-based, Oocyte
[3] = biological target: T2, Neuronal acetylcholine receptor subunit alpha-7 (Homo sapiens, UniProt P36544); experiment: Displacement of [125I]alpha-bungarotoxin from human alpha7 nAChR overexpressed in human SH-SY5Y cells after 120 mins by liquid scintillation spectrometric analysis; format: cell-based
[4] = biological target: T2, Neuronal acetylcholine receptor subunit alpha-7; experiment: Displacement of [125I]alpha-bungarotoxin from human alpha7 nAChR overexpressed in human SH-SY5Y cells at 1 mM after 120 mins by liquid scintillation spectrometric analysis; format: cell-based
Procedure, shortened: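 Membranes from SH-SY5Y-hα7 cells (30–50 µg protein) were incubated with 1 nM [125I]α-BgTx in Tris binding saline, pH 7.0, for 120 min at 25 °C. […] GF/C filtration, top test concentration 1 mM. […] Four experiments, triplicate.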

[5] = biological target: Nicotinic acetylcholine receptor alpha4/beta2/alpha5 (Homo sapiens, UniProt P17787+P30532+P43681); experiment: Antagonist activity at (alpha4beta2)2alpha5 nAChR (unknown origin) expressed in Xenopus oocytes assessed as inhibition of acetylcholine-induced current after 2 mins by two-electrode voltage clamp assay; format: cell-based, Oocyte
[6] = biological target: T1, Neuronal acetylcholine receptor; alpha4/beta2; experiment: Antagonist activity at (alpha4beta2)2beta2 nAChR (unknown origin) expressed in Xenopus oocytes assessed as inhibition of acetylcholine-induced current after 2 mins by two-electrode voltage clamp assay; format: cell-based, Oocyte

T2 sequence (P36544 whole entry): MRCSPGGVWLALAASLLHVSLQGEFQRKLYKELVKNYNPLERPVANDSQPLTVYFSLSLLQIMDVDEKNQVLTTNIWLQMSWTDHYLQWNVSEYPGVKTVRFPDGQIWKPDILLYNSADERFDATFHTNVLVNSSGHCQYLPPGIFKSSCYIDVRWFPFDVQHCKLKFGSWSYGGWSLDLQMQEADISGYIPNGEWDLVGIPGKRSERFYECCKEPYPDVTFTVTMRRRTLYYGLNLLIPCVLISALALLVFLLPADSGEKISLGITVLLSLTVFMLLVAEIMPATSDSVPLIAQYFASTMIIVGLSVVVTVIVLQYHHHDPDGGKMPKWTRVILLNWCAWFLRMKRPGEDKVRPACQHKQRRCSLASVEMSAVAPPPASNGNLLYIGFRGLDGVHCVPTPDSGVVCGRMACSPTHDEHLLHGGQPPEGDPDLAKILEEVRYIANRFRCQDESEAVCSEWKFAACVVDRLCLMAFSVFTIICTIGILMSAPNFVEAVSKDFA
Chain of Nicotinic acetylcholine receptor alpha4/beta2/alpha5 (P17787 whole entry): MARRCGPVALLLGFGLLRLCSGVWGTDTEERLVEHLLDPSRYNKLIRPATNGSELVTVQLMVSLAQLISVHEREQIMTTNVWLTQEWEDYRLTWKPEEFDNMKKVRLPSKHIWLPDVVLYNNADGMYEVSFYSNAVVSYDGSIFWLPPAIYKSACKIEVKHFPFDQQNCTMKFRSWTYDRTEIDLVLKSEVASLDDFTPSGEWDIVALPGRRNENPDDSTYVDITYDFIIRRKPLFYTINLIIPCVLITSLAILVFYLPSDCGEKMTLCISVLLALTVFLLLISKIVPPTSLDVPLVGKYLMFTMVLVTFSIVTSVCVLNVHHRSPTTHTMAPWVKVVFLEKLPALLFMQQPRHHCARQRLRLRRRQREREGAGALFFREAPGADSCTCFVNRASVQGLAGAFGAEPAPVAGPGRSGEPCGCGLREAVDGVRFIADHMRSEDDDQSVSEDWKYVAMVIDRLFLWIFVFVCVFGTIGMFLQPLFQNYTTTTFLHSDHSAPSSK
Chain of Nicotinic acetylcholine receptor alpha4/beta2/alpha5 (P43681 whole entry): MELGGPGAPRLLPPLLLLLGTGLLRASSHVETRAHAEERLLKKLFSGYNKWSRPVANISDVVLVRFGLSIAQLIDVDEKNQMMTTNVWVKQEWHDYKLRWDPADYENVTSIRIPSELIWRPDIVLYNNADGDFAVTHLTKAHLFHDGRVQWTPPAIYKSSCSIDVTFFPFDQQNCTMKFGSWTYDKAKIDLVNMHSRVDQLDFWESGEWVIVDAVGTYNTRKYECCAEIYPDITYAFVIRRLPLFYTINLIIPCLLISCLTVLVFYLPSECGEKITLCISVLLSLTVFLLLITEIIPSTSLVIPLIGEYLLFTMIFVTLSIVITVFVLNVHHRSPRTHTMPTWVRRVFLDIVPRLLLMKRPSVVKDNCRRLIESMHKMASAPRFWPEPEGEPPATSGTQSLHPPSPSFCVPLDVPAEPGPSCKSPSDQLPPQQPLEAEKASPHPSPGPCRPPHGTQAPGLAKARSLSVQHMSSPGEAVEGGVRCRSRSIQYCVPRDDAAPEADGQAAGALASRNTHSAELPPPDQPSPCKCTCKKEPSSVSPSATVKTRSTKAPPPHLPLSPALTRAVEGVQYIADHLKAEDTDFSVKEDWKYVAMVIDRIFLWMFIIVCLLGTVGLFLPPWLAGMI
Chain of Nicotinic acetylcholine receptor alpha4/beta2/alpha5 (P30532 whole entry): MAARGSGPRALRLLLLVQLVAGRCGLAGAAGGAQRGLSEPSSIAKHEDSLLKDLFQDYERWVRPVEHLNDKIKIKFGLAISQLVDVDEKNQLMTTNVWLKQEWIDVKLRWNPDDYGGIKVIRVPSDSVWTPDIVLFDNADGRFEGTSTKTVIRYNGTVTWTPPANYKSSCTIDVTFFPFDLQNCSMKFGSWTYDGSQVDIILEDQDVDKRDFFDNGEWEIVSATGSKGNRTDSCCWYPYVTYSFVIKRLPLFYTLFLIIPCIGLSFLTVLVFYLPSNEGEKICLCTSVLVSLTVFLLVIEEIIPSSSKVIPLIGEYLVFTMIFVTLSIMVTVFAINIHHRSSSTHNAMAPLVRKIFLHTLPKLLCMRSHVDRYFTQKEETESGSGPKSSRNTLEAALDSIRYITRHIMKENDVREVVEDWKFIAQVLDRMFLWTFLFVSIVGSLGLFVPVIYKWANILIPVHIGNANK
T1 sequence (P17787 whole entry): as the sequence (P17787 whole entry) above
T1 sequence (P43681 whole entry): as the sequence (P43681 whole entry) above

Compound | IC50 [1] | Ki [1] | inhibition [1] | IC50 [2] | inhibition [3] | inhibition [4] | IC50 [5] | IC50 [6] | IC50 [3] | Ki [3]
CN1CCC[C@H]1COC(=O)c1cccc(N)c1 | 0.0284 µM | 0.0081 µM | Dose-dependent effect | 1.02 µM | Dose-dependent effect | inactive | 480 µM | 4.3 µM | – | –
CN1CCC[C@H]1COC(=O)c1ccc(Br)cc1 | 0.0784 µM | 0.0224 µM | Dose-dependent effect | – | Dose-dependent effect | – | – | – | 21.1 µM | 10.5 µM
CN1CCC[C@H]1COC(=O)c1ccc(Cl)nc1 | 0.528 µM | 0.151 µM | Dose-dependent effect | – | Dose-dependent effect | – | – | – | 58.5 µM | 29.3 µM
CN1CCC[C@H]1COC(=O)c1ccc(OCc2ccccc2)cc1 | 0.0042 µM | 0.0012 µM | Dose-dependent effect | 3.6 µM | Dose-dependent effect | – | 17.8 µM | 25.8 µM | 2.3 µM | 1.1 µM
CN1CCC[C@H]1COC(=O)c1ccc(OCc2ccccc2)nc1 | 0.166 µM | 0.0455 µM | – | – | – | – | – | – | 59.1 µM | 29.5 µM
CN1CCC[C@H]1COC(=O)c1ccccc1 | 0.0819 µM | 0.0234 µM | Dose-dependent effect | 313 µM | Dose-dependent effect | – | 52.3 µM | 2.5 µM | 13.4 µM | 6.7 µM
CN1CCC[C@H]1COC(=O)c1ccc(Cl)cc1 | 0.0394 µM | 0.0112 µM | Dose-dependent effect | 95 µM | Dose-dependent effect | – | 6 µM | 3.6 µM | 8.9 µM | 4.5 µM
CN1CCC[C@H]1COC(=O)c1cccc([N+](=O)[O-])c1 | 1.61 µM | 0.46 µM | – | – | – | – | – | – | 464 µM | 232 µM
CN1CCC[C@H]1COC(=O)c1cnc2ccccc2c1 | 0.759 µM | 0.217 µM | Dose-dependent effect | – | Dose-dependent effect | – | – | – | 97.3 µM | 48.7 µM
